Laboratory results reported in ChEMBL document CHEMBL1817571, “Design and synthesis of new prostaglandin D₂ receptor antagonists” (Bioorg Med Chem, 2011).

Columns and labels:
[1] = target: Prostaglandin E2 receptor EP2 subtype (Mus musculus, UniProt Q62053); assay: Displacement of [3H]PGE2 from mouse prostaglandin EP2 receptor expressed in CHO cells after 60 mins by liquid scintillation counting; assay type: cell-based
Procedure, shortened: (§1)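 Membranes came from CHO cells stably expressing mEP1, EP2, EP3 or EP4. They were incubated with 2.5 nM [3H]PGE2 and graded test concentrations in 10 mM KH2PO4–KOH (1 mM EDTA, 10 mM MgCl2, 100 mM NaCl, pH 6.0) at room temperature, 20 min for EP1 and 60 min for EP2–4. Reactions were filtered on GF/B, washed with ice-cold buffer, and counted by scintillation. IC50 came by regression, with Ki via Cheng–Prusoff.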

[2] = target: T1, Prostaglandin E2 receptor EP3 subtype (Mus musculus, UniProt P30557); assay: Displacement of [3H]PGE2 from mouse prostaglandin EP3alpha receptor expressed in CHO cells after 60 mins by liquid scintillation counting; assay type: cell-based; procedure, shortened: as §1
T1 sequence (P30557 whole entry): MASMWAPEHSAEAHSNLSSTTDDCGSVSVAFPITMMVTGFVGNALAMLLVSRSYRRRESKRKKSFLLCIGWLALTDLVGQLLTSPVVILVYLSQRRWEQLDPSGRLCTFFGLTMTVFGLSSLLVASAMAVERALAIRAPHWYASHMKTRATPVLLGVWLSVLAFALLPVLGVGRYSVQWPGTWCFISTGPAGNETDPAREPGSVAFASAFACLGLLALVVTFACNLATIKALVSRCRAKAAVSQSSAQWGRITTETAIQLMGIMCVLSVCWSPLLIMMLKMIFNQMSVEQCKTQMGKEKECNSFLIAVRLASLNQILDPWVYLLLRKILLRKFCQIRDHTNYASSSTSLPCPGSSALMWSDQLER

[3] = target: Prostaglandin E2 receptor EP4 subtype (Mus musculus, UniProt P32240); assay: Displacement of [3H]PGE2 from mouse prostaglandin EP4 receptor expressed in CHO cells after 60 mins by liquid scintillation counting; assay type: cell-based; procedure, shortened: as §1
[4] = target: T2, Prostaglandin D2 receptor (Mus musculus, UniProt P70263); assay: Antagonist activity at mouse prostanoid DP receptor expressed in CHO cells assessed as inhibition of PGD2-induced intracellular cAMP production; assay type: functional, cell-based
T2 sequence (P70263 whole entry): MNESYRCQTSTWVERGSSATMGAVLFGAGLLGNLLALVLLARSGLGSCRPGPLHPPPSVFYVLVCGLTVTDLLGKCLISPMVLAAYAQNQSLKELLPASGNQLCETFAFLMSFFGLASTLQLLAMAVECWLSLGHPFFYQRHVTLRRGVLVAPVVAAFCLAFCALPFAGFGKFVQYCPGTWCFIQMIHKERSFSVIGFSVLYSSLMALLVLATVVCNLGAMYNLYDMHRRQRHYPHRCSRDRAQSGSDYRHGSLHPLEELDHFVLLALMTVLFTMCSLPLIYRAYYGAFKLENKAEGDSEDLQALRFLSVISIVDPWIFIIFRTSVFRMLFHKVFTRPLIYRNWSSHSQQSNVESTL
Procedure, shortened: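 CHO-mDP cells were seeded at 1×10^5 cells/well and grown 2 days. They were preincubated about 10 min at 37 °C in MEM with 2 µM diclofenac, then about 10 min in MEM with 0.1% BSA, 1 mM IBMX and 2 µM diclofenac. Test compounds at various concentrations plus 10 nM PGD2 were then added for 10 min at 37 °C. Reactions were stopped with 10% TCA, extracted with tri-n-octylamine/chloroform, and cAMP was measured by EIA.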

[5] = AUC (infinity) in rat at 1 mg/kg, iv; assay type: ADME, organism-based; parameters: time infinity, dose 1 mg/kg, route intravenous; conditions: plasma
Procedure, shortened: (§2)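 Fasted male rats (n = 3) received 1 mg/kg iv or 10 mg/kg po. Jugular vein blood was drawn with a heparinized syringe at pre-dose and 2 (iv only), 5, 15 and 30 min, and 1, 2, 4, 6 and 8 h. Plasma was obtained by centrifugation at 4 °C and stored at −80 °C. AUC, Cmax, T1/2, Vss and CL came from the plasma concentration–time course. BA was derived from dose-normalized AUCpo/AUCiv.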

[6] = AUC (infinity) in rat at 10 mg/kg, po; assay type: ADME, organism-based; parameters: time infinity, dose 10 mg/kg, route oral; conditions: plasma; procedure, shortened: as §2
[7] = Total clearance in rat at 1 mg/kg, iv; assay type: ADME, organism-based; parameters: dose 1 mg/kg, route intravenous; conditions: in vivo; procedure, shortened: as §2
[8] = Cmax in rat at 10 mg/kg, po; assay type: ADME, organism-based; parameters: dose 10 mg/kg, route oral; conditions: in vivo; procedure, shortened: as §2
[9] = Half life in rat at 1 mg/kg, iv; assay type: ADME, organism-based; parameters: dose 1 mg/kg, route intravenous; conditions: in vivo; procedure, shortened: as §2
[10] = Half life in rat at 10 mg/kg, po; assay type: ADME, organism-based; parameters: dose 10 mg/kg, route oral; conditions: in vivo; procedure, shortened: as §2
[11] = Volume of distribution at steady state in rat at 1 mg/kg, iv; assay type: ADME, organism-based; parameters: dose 1 mg/kg, route intravenous; conditions: in vivo, read-out: Vdss; procedure, shortened: as §2
[12] = Oral bioavailability in rat at 10 mg/kg; assay type: ADME, organism-based; conditions: in vivo; procedure, shortened: as §2
[13] = target: T2, Prostaglandin D2 receptor; assay: Displacement of [3H]PGD2 from mouse prostanoid DP receptor expressed in CHO cells after 20 mins by liquid scintillation counting
[14] = target: T3, Prostaglandin E2 receptor EP1 subtype (Mus musculus, UniProt P35375); assay: Displacement of [3H]PGE2 from mouse prostaglandin EP1 receptor expressed in CHO cells after 20 mins by liquid scintillation counting
T3 sequence (P35375 whole entry): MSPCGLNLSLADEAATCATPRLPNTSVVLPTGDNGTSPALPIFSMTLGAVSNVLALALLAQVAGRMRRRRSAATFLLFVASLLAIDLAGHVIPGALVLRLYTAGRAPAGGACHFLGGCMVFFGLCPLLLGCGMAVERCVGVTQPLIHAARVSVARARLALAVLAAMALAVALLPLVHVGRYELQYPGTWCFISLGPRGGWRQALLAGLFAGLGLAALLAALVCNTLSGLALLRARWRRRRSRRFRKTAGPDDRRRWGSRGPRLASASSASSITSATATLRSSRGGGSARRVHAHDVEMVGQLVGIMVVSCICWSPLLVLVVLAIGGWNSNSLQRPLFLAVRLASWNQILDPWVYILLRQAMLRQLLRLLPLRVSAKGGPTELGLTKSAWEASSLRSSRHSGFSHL

[15] = target: Prostacyclin receptor (Homo sapiens, UniProt P43119); assay: Displacement of [3H]Iloprost from human prostanoid IP receptor expressed in CHO cells after 30 mins by liquid scintillation counting
[16] = target: Prostaglandin F2-alpha receptor (Mus musculus, UniProt P43117); assay: Displacement of [3H]PGF2alpha from mouse prostanoid FP receptor expressed in CHO cells after 60 mins by liquid scintillation counting; assay type: cell-based
Procedure, shortened: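 CHO-mFP membranes were incubated with 2.5 nM [3H]PGF2α and varied test concentrations in 10 mM KH2PO4–KOH, 1 mM EDTA, 10 mM MgCl2, 100 mM NaCl, pH 6.0, for 60 min at room temperature. Samples were then filtered on GF/B, washed with ice-cold phosphate/NaCl buffer, and counted by scintillation. IC50 came from the regression curve, and Ki = IC50/(1+[L]/Kd).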

[17] = target: T4, Thromboxane A2 receptor (Homo sapiens, UniProt P21731); assay: Displacement of [3H]-SQ29548 from human prostanoid TP receptor expressed in CHO cells after 30 mins by liquid scintillation counting
T4 sequence (P21731 whole entry): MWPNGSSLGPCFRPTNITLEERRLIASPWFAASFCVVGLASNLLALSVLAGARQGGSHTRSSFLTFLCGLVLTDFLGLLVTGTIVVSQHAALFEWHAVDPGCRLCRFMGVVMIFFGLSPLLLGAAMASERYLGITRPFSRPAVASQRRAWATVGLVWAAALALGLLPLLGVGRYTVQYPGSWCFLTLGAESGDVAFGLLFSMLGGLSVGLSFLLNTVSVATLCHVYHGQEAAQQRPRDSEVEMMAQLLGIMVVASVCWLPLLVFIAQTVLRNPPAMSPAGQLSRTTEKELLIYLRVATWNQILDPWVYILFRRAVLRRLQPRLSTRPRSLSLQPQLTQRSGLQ

Prostaglandin E2 receptor EP4 subtype, sequence (P32240 whole entry): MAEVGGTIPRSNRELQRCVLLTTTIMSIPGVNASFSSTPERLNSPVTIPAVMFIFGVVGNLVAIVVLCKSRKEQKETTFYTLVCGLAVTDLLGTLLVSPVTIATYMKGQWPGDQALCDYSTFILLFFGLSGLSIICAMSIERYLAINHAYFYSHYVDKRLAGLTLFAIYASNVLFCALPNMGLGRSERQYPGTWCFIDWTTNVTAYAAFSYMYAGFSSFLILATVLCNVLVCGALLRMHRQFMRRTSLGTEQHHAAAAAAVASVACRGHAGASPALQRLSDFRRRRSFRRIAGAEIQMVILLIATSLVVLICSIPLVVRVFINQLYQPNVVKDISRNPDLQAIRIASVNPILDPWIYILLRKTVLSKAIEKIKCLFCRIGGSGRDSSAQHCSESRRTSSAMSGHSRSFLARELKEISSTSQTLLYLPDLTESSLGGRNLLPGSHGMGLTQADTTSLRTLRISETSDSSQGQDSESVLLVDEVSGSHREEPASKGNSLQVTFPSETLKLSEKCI
Prostaglandin E2 receptor EP2 subtype, sequence (Q62053 whole entry): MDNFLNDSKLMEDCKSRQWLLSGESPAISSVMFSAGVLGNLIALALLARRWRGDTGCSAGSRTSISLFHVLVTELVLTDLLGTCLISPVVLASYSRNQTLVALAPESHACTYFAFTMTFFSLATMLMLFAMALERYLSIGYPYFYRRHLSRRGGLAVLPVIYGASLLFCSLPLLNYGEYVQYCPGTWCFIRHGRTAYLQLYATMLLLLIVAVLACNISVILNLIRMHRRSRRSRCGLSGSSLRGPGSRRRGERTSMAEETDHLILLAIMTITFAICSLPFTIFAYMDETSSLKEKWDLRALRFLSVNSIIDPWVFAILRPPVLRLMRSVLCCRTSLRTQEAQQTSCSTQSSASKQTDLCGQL
Prostacyclin receptor, sequence (P43119 whole entry): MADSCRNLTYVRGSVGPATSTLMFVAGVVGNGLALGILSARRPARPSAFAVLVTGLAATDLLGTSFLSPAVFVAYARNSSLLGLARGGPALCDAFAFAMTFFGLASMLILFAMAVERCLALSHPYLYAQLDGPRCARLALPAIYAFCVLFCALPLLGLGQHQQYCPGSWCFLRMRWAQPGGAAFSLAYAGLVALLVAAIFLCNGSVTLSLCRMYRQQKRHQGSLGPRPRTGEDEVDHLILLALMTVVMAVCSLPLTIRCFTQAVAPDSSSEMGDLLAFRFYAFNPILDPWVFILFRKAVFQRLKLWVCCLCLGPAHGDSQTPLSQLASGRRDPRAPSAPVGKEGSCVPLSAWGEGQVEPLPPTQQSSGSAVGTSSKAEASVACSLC
Prostaglandin F2-alpha receptor, sequence (P43117 whole entry): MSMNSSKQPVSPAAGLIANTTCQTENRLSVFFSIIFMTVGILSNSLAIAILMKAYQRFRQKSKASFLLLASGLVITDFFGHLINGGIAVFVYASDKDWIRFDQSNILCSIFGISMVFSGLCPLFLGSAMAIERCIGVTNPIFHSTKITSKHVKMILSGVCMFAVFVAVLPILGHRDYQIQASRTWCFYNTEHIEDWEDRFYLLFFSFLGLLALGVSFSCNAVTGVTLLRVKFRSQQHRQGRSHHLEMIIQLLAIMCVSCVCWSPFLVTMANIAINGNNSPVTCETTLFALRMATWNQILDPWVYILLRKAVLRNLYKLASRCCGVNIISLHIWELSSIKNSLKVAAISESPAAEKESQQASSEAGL

Row | SMILES | Ki [1] [µM] | Ki [2] [µM] | Ki [3] [µM] | IC50 [4] [µM] | Ki [13] [µM] | Ki [14] [µM] | Ki [15] [µM] | further results
1 | CN1C[C@@H](COc2ccc(C(=O)Nc3cccc(CC(=O)O)c3)cc2)Oc2ccccc21 | 0.52 | > 10 | > 10 | 0.22 | 0.31 | 2.1 | 6.4 | AUC(0-inf) [5]: 670 ng·h/mL; AUC(0-inf) [6]: 8000 ng·h/mL; clearance [7]: 25 mL/min/kg; Cmax [8]: 4900 ng/mL; half-life [9]: 0.27 h; half-life [10]: 1.8 h; Vd [11]: 0.22 L/kg; bioavailability [12]: 119%
2 | CN1C[C@@H](COc2ccc(S(=O)(=O)Nc3cccc(CC(=O)O)c3)cc2)Oc2ccccc21 | 2.3 | 0.21 | 0.14 | – | 0.43 | 2.7 | 4.6 | –
3 | CN1C[C@@H](COc2ccc(NC(=O)c3cccc(CC(=O)O)c3)cc2)Oc2ccccc21 | 3.5 | > 10 | > 10 | – | 5.3 | > 10 | > 10 | –
4 | CN1C[C@@H](COc2ccc(C(=O)N(C)c3cccc(CC(=O)O)c3)cc2)Oc2ccccc21 | 5.3 | 1.7 | > 10 | – | 0.76 | > 10 | > 10 | –
5 | CCN(C(=O)c1ccc(OC[C@@H]2CN(C)c3ccccc3O2)cc1)c1cccc(CC(=O)O)c1 | > 10 | 0.7 | > 10 | – | 0.77 | 1.3 | 2.9 | –

More lines, main results first:

Row | Ki [1] [µM] | Ki [2] [µM] | Ki [3] [µM] | IC50 [4] [µM] | Ki [13] [µM] | Ki [14] [µM] | Ki [15] [µM] | SMILES | further results
6 | – | > 10 | > 10 | 0.0033 | 0.018 | > 10 | 3.6 | Cc1cc(OC[C@@H]2CN(C)c3ccccc3O2)ccc1C(=O)Nc1cccc(CC(=O)O)c1 | Ki [16]: > 10 µM; Ki [17]: > 10 µM
7 | – | – | – | 0.02 | 0.016 | – | – | CN1C[C@@H](COc2ccc(C(=O)Nc3cccc(CC(=O)O)c3)c(Cl)c2)Oc2ccccc21 | –
8 | – | – | – | 0.028 | 0.059 | – | – | Cc1cc(OC[C@@H]2CN(C)c3ccccc3O2)ccc1C(=O)Nc1cccc(CC(=O)O)c1C | –
9 | 0.062 | > 10 | 0.67 | 0.0034 | 0.0084 | > 10 | 3.5 | Cc1cc(CC(=O)O)cc(NC(=O)c2ccc(OC[C@@H]3CN(C)c4ccccc4O3)cc2C)c1 | Ki [16]: > 10 µM; Ki [17]: > 10 µM
10 | – | – | – | 0.0061 | 0.011 | – | – | Cc1ccc(NC(=O)c2ccc(OC[C@@H]3CN(C)c4ccccc4O3)cc2C)cc1CC(=O)O | –
11 | – | – | – | – | 0.0077 | – | – | Cc1cc(OC[C@@H]2CN(C)c3ccccc3O2)ccc1C(=O)Nc1cc(CC(=O)O)ccc1Cl | –
